Data reported in ChEMBL document CHEMBL4725473, “A Chemical Probe for the Methyl Transferase PRMT5 with a Novel Binding Mode” (ACS Med Chem Lett, 2020).
One block for each compound: values may come before it. Calls of active or inactive are those of the source. The calls are words filed in the database; no cut-off is given here.

Tests used:
[1] = molecular target: T1, PRMT5/MEP50 complex (Homo sapiens, UniProt O14744); experiment: (§1) Inhibition of full-length human N-terminal FLAG-tagged PRMT5/full length N-terminal His6-tagged MEP50 (unknown origin) expressed in baculovirus infected Sf9 insect cells assessed as reduction of S-adenosyl-L-homocysteine formation using human recombinant histone H2A (1 to 130 residues) and S-adenosyl-L-methionine as substrate after 60 mins by rapidfire mass spectrometry analysis
T1 sequence (O14744 whole entry, the tested form may be a part): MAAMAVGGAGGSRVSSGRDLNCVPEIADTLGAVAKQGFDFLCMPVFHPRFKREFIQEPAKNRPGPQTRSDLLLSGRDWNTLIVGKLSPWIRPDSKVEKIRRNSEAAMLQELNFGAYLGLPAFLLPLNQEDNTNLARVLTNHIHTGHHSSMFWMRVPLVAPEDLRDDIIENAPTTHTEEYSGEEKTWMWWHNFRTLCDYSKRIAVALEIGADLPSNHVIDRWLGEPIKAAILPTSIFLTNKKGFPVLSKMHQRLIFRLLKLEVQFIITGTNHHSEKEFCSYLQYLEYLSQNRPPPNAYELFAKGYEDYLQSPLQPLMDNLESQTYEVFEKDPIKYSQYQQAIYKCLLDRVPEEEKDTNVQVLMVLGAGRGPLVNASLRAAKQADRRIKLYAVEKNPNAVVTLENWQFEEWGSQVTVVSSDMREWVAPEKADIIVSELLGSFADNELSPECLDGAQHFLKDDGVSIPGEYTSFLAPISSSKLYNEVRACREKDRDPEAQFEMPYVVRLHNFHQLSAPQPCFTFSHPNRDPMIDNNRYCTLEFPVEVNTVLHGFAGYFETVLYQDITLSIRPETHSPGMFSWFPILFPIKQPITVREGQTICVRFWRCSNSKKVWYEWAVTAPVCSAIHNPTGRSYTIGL
T1 sequence (Q9BQA1 whole entry, further chain, the tested form may be a part): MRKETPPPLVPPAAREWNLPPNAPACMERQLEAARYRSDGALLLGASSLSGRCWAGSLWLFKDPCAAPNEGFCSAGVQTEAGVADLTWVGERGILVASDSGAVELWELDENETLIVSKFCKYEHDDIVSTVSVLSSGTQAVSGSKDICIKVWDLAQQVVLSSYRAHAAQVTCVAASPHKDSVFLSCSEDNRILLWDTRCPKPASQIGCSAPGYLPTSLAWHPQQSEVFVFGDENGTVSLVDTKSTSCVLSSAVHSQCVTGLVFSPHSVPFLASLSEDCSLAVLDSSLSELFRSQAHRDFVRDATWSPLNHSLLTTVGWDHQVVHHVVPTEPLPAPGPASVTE
How it was run: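 PRMT5–MEP50 complex at 5.0 nM in assay; recombinant human histone H2A as substrate. Read-out is the decrease in SAM→SAH conversion, measured by RapidFire high-throughput mass spectrometry. IC50 reported as mean of n ≥ 2.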

[2] = molecular target: Histone-lysine N-methyltransferase KMT5B (Homo sapiens) (UniProt Q4FZB7); experiment: Inhibition of recombinant human N-terminal GST-tagged SUV420H1 (2 to 393 residues ) expressed in baculovirus infected Sf9 cells using core histone as substrate at 10 uM by radiometric HotSpot assay relative to control
How it was run: (§2)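 Selectivity panel of 21 purified recombinant human arginine and lysine methyltransferases. Compound tested at a single 10 μM concentration; percent inhibition of each enzyme reported.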

[3] = molecular target: Histone-lysine N-methyltransferase SETD7 (Homo sapiens) (UniProt Q8WTS6); experiment: Inhibition of recombinant human full length C-terminal His-tagged SETD7 expressed in Escherichia coli using core histone as substrate at 10 uM by radiometric HotSpot assay relative to control; how it was run: as §2
Chain of Histone-lysine N-methyltransferase SETD7 (Homo sapiens) (Q8WTS6 whole entry): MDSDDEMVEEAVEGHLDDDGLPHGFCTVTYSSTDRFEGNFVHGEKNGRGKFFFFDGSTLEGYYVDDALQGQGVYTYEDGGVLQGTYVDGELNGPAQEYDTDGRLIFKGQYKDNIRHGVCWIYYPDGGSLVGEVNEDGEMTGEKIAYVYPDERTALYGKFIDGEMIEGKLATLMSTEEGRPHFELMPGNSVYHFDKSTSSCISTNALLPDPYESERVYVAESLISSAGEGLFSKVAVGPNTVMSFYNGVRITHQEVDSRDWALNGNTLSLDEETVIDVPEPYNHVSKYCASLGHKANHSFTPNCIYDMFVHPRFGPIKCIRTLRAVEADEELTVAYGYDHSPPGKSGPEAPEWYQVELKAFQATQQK

[4] = molecular target: T2, PRMT5/MEP50 complex (Homo sapiens) (UniProt O14744+Q9BQA1); experiment: as §1, with “Non-competitive inhibition” for “Inhibition”, “and varying concentrations of” for “and”, “80” for “60”
[5] = molecular target: Histone-lysine N-methyltransferase, H3 lysine-36 specific (Homo sapiens) (UniProt Q96L73); experiment: Inhibition of N-terminal His-tagged recombinant human NSD1 (1538 to 2696 residues) expressed in baculovirus infected insect cells using nucleosome as substrate at expressed in 10 uM by radiometric HotSpot assay relative to control; how it was run: as §2
[6] = molecular target: Histone-lysine N-methyltransferase SUV39H2 (Homo sapiens) (UniProt Q9H5I1); experiment: Inhibition of recombinant human C-terminal His-tagged SUV39H2 (48 to 410 residues) expressed in Escherichia coli using nucleosome as substrate at 10 uM by radiometric HotSpot assay relative to control; how it was run: as §2
[7] = molecular target: Protein arginine N-methyltransferase 8 (Homo sapiens) (UniProt Q9NR22); experiment: Inhibition of recombinant human N-terminal and C-terminal His-tagged PRMT8 (61 to 394 residues) expressed in Escherichia coli using histone H4 as substrate at 10 uM by radiometric HotSpot assay relative to control; how it was run: as §2
[8] = molecular target: N-lysine methyltransferase SMYD2 (Homo sapiens) (UniProt Q9NRG4); experiment: Inhibition of recombinant human N-terminal His-tagged SMYD2 (2 to 433 residues) expressed in Escherichia coli using histone H4 as substrate at 10 uM by radiometric HotSpot assay relative to control; how it was run: as §2
Chain of N-lysine methyltransferase SMYD2 (Homo sapiens) (Q9NRG4 whole entry, the tested form may be a part): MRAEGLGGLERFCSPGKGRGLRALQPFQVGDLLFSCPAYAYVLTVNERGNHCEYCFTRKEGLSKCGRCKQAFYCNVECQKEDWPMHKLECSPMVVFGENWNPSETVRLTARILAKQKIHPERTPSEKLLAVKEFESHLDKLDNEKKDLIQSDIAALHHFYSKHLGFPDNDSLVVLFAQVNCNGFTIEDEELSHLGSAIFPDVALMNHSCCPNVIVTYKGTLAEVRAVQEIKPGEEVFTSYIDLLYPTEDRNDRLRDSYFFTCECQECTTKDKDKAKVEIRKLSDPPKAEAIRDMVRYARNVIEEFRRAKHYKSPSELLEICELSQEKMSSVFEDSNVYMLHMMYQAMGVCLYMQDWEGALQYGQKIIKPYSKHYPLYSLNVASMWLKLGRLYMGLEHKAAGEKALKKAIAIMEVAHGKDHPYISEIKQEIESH

[9] = molecular target: T2, PRMT5/MEP50 complex (Homo sapiens); experiment: Inhibition of recombinat human N-terminal Flag-tagged PRMT5 (2 to 637 residues)/ N-terminal His-tagged MEP50 (2 to 342 residues) (unknown origin) expressed in baculovirus infected Sf9 cells using recombinant human histone H2A (1 to 130 residues) as substrate at 10 uM by radiometric HotSpot assay relative to control; how it was run: as §2
[10] = molecular target: Protein arginine N-methyltransferase 3 (Homo sapiens) (UniProt O60678); experiment: Inhibition of recombinant human His-tagged PRMT3 (2 to end residues) expressed in Escherichia coli using histone H4 as substrate at 10 uM by radiometric HotSpot assay relative to control; how it was run: as §2
[11] = molecular target: T1, PRMT5/MEP50 complex; experiment: Binding affinity to N-terminal FLAG-tagged human PRMT5 (1 to 637 residues)/N-terminal thrombin His-tagged MEP50 (2 to 342 residues) expressed in baculovirus infected Sf21 cells by streptavidin coated sensor chip based surface plasmon resonance analysis
[12] = species: Homo sapiens; experiment: Inhibition of recombinant human N-terminal His-tagged EZH2 (2 to 746)/human recombinant AEBP2 (2 to 517)/human recombinant EED (2 to 441)/human recombinant RbAp48 (2 to 425)/human recombinant SUZ12 (2 to 739) expressed in baculovirus infected insect cells using core histone as substrate at 10 uM by radiometric HotSpot assay relative to control; how it was run: as §2
[13] = molecular target: T2, PRMT5/MEP50 complex (Homo sapiens); experiment: as §1, with “Competitive inhibition” for “Inhibition”, “using varying concentrations of” for “using”, “80” for “60”
[14] = molecular target: Histone-lysine N-methyltransferase PRDM9 (Homo sapiens) (UniProt Q9NQV7); experiment: Inhibition of recombinant human N-terminal GST-tagged PRDM9 (2 to 414 residues) expressed in baculovirus infected Sf9 cells using histone H3 as substrate at 10 uM by radiometric HotSpot assay relative to control; how it was run: as §2
[15] = molecular target: Protein arginine N-methyltransferase 5 (Homo sapiens, UniProt O14744); experiment: Inhibition of PRMT5 in human A549 cells assessed as reduction in arginine dimethylation of SmD1/3 after 48 hrs by Hoechst Stain/ CellMask Deep Red Stain based immunohistochemistry method; assay type: cell-based
Chain of Protein arginine N-methyltransferase 5 (O14744 whole entry): as the sequence (O14744 whole entry, the tested form may be a part) above
How it was run: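 A549 cells treated with compound for 48 h (2 days). Symmetric arginine dimethylation of SmD1/3 measured by immunofluorescence microscopy as the nuclear/cytoplasmic intensity ratio, normalized to DMSO control. Concentration–response curves; mean ± SE of at least three replicates (n ≥ 3).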

[16] = molecular target: Histone-arginine methyltransferase CARM1 (Homo sapiens) (UniProt Q86X55); experiment: Inhibition of recombinant human FLAG-tagged PRMT4 (2 to end residues) expressed in FreeStyle HEK293-F cells using histone H3 as substrate at 10 uM by radiometric HotSpot assay relative to control; how it was run: as §2
[17] = molecular target: Histone-lysine N-methyltransferase SETD1B (Homo sapiens) (UniProt Q9UPS6); experiment: Inhibition of recombinant human N- terminal GST-tagged SET1B (1629 to 1923 residues) expressed in Escherichia coli using core histone as substrate at 10 uM by radiometric HotSpot assay relative to control; how it was run: as §2
Chain of Histone-lysine N-methyltransferase SETD1B (Homo sapiens) (Q9UPS6 whole entry, the tested form may be a part): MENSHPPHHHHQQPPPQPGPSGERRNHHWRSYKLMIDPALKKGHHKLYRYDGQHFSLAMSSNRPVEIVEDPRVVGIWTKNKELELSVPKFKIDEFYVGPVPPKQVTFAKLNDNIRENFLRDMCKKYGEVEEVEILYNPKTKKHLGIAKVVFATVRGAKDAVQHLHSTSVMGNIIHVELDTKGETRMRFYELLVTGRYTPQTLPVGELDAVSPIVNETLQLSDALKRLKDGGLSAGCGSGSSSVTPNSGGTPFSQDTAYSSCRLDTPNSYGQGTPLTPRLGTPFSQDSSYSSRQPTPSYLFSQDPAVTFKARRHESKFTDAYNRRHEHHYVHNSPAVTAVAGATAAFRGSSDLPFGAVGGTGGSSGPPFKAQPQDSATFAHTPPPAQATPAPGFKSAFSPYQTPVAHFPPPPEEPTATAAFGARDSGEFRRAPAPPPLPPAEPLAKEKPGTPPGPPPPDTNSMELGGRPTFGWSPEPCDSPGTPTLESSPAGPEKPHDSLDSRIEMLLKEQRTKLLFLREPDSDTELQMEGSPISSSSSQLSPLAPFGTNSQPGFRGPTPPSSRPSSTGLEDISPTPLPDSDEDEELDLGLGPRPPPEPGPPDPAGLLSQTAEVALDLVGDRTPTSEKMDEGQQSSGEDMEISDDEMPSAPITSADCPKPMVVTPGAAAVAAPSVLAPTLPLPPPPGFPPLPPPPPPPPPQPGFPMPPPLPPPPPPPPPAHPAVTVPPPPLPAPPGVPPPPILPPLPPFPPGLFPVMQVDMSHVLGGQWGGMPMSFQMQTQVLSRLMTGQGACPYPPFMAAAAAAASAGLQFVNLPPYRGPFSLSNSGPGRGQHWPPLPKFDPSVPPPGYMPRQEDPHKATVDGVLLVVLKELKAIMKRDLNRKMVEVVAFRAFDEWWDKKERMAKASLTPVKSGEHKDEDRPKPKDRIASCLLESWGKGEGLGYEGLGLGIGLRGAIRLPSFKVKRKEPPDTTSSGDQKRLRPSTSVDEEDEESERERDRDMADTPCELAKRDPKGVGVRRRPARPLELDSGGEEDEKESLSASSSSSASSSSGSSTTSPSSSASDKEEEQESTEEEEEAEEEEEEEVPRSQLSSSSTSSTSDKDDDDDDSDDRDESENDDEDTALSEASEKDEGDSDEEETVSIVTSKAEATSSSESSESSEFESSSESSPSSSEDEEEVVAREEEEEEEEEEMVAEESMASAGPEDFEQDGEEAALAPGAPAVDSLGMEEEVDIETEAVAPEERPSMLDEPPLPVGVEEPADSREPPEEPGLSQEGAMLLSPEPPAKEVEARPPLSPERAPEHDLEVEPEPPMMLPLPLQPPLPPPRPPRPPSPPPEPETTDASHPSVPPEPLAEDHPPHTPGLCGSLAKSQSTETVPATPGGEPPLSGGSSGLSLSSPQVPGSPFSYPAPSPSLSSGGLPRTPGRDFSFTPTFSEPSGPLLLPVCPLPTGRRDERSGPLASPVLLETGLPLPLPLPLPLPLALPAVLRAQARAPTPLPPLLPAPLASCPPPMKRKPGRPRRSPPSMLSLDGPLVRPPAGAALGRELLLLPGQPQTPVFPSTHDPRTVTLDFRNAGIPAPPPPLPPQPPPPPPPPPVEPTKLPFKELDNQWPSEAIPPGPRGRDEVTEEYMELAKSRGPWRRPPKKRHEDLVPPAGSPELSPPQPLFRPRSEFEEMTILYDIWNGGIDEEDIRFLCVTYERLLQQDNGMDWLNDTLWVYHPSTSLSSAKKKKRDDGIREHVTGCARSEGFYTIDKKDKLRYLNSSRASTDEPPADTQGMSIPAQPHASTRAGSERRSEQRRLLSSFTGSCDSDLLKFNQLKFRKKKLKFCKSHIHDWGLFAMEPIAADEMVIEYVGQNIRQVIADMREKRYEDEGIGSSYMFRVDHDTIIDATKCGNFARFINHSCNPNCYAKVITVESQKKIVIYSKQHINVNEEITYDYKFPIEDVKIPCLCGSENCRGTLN

[18] = molecular target: Histone-lysine N-methyltransferase, H3 lysine-79 specific (Homo sapiens) (UniProt Q8TEK3); experiment: Inhibition of recombinant human N-terminal GST-tagged DOT1L (1 to 416 residues) expressed in Escherichia coli using nucleosome as substrate at 10 uM by radiometric HotSpot assay relative to control; how it was run: as §2
[19] = molecular target: Histone-lysine N-methyltransferase SETD2 (Homo sapiens) (UniProt Q9BYW2); experiment: Inhibition of recombinant human N-terminal GST-tagged SETD2 (1433 to 1711 residues) expressed in Escherichia coli using nucleosome as substrate at 10 uM by radiometric HotSpot assay relative to control; how it was run: as §2
[20] = molecular target: N-lysine methyltransferase KMT5A (Homo sapiens) (UniProt Q9NQR1); experiment: Inhibition of recombinant human GST-tagged SETD8 (195 to 352 residues) expressed in Escherichia coli using nucleosome as substrate at 10 uM by radiometric HotSpot assay relative to control; how it was run: as §2
Chain of N-lysine methyltransferase KMT5A (Homo sapiens) (Q9NQR1 whole entry, the tested form may be a part): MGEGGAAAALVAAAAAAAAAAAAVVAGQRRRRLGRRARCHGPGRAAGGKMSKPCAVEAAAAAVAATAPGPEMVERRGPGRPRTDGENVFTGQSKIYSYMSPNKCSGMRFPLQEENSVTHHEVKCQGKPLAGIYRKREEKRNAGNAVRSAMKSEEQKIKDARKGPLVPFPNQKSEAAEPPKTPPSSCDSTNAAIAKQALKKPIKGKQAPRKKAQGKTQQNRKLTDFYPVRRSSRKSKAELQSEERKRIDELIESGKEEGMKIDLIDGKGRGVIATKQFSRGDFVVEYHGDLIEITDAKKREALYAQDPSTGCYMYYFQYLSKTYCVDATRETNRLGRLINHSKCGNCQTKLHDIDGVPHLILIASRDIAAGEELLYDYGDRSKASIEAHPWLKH

[21] = molecular target: Histone-lysine N-methyltransferase EHMT2 (Homo sapiens) (UniProt Q96KQ7); experiment: Inhibition of N-terminal GST-fused recombinant human EHMT2 (786 to 1210 residues) expressed in Escherichia coli using histone H3 (1 to 21) as substrate at 10 uM by radiometric HotSpot assay relative to control; how it was run: as §2
[22] = molecular target: Protein arginine N-methyltransferase 7 (Homo sapiens) (UniProt Q9NVM4); experiment: Inhibition of recombinant human N-terminal His-tagged full length PRMT7 (2 to 692 residues) expressed in baculovirus system using GST-GAR as substrate at 10 uM by radiometric HotSpot assay relative to control; how it was run: as §2
[23] = molecular target: Histone-lysine N-methyltransferase SUV39H1 (Homo sapiens) (UniProt O43463); experiment: Inhibition of recombinant human N-terminal fusion protein tagged and C-terminal His-tagged SUV39H1 (44 to 412 residues) expressed in Escherichia coli using nucleosome as substrate at 10 uM by radiometric HotSpot assay relative to control; how it was run: as §2
Chain of Histone-lysine N-methyltransferase SUV39H1 (Homo sapiens) (O43463 whole entry, the tested form may be a part): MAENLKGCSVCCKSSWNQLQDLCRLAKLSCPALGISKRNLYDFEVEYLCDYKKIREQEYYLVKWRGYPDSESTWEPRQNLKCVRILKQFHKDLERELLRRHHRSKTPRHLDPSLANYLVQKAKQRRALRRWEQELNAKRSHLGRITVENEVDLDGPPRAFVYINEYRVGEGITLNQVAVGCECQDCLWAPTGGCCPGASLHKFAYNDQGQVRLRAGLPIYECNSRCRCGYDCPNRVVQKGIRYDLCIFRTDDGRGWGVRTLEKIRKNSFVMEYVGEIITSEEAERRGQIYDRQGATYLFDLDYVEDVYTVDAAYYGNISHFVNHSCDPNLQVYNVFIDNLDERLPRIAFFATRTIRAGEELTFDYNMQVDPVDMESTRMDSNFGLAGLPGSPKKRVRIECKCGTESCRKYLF

[24] = species: Homo sapiens; experiment: Inhibition of recombinant human N-terminal His-tagged MLL1 (3745 to 3969 residues)/human WDR5 (22 to 334)/human RbBP5 (1 to 538)/human Ash2L (2 to 534)/human DPY30 (1 to 99) expressed in Escherichia coli using nucleosome as substrate at 10 uM by radiometric HotSpot assay relative to control; how it was run: as §2
[25] = molecular target: Protein arginine N-methyltransferase 6 (Homo sapiens) (UniProt Q96LA8); experiment: Inhibition of recombinant human His-tagged PRMT6 (2 to end residues) expressed in Escherichia coli using histone H3 as substrate at 10 uM by radiometric HotSpot assay relative to control; how it was run: as §2
Chain of Protein arginine N-methyltransferase 6 (Homo sapiens) (Q96LA8 whole entry, looked up): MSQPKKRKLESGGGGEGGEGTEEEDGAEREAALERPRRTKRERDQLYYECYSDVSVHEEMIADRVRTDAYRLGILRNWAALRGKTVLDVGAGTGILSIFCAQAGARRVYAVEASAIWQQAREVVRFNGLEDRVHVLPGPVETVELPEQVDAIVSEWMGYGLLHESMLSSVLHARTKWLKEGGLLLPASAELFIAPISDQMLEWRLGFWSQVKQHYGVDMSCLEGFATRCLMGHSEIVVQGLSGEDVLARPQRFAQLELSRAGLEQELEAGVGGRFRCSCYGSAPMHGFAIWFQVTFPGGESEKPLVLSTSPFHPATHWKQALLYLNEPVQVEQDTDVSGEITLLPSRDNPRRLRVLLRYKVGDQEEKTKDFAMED

[26] = molecular target: Protein arginine N-methyltransferase 1 (Homo sapiens) (UniProt Q99873); experiment: Inhibition of recombinant human GST-tagged PRMT1 (2 to end residues) expressed in Escherichia coli using histone H4 as substrate at 10 uM by radiometric HotSpot assay relative to control; how it was run: as §2
[27] = molecular target: Histone-lysine N-methyltransferase 2D (Homo sapiens) (UniProt O14686); experiment: Inhibition of recombinant human N- terminal His-tagged MLL2 (5319 to 5537 residues) expressed in Escherichia coli using core histone as substrate at 10 uM by radiometric HotSpot assay relative to control; how it was run: as §2
[28] = test system: A549; experiment: Cytotoxicity against human A549 cells assessed as cell viability up to 10 uM incubated for 48 hrs by Hoechst staining based fluorescence microscopic analysis; details: a549, 48 h

Compound: Nc1ncnc2c1ncn2[C@@H]1O[C@H](CN2CCCC3(CNC3)C2)[C@@H](O)[C@H]1O
IC50 [1]: 530 nM

Compound: Nc1ncnc2c1ncn2[C@@H]1O[C@H](CN2CCCC2)[C@@H](O)[C@H]1O
IC50 [1]: 76000 nM
IC50 [15]: > 10000 nM

Compound: Nc1ncnc2c1ncn2[C@@H]1O[C@H](CN2CCC3(CCNC3)CC2)[C@@H](O)[C@H]1O
IC50 [1]: > 10000 nM

Compound: NCC[C@@H]1CCCN1C[C@H]1O[C@@H](n2cnc3c(N)ncnc32)[C@H](O)[C@@H]1O
IC50 [1]: 83 nM
IC50 [15]: 2400 nM

Compound: Nc1ncnc2c1ncn2[C@@H]1O[C@H](CN2CCC(N)CC2)[C@@H](O)[C@H]1O
IC50 [1]: > 10000 nM

Compound: Nc1ncnc2c1ncn2[C@@H]1O[C@H](CN2CCC3(CCNCC3)CC2)[C@@H](O)[C@H]1O
IC50 [1]: > 10000 nM

Compound: CC(=O)N1CCC2(CCCN2C[C@H]2O[C@@H](n3cnc4c(N)ncnc43)[C@H](O)[C@@H]2O)CC1
IC50 [1]: > 10000 nM

Compound: Nc1ncnc2c1ncn2[C@@H]1O[C@H](CN2CCC23CNC3)[C@@H](O)[C@H]1O
IC50 [1]: 5100 nM

Compound: Nc1ncnc2c1ncn2[C@@H]1O[C@H](CN2CCC3(CCNCC3)C2)[C@@H](O)[C@H]1O
IC50 [1]: 5400 nM

Compound: NCC[C@H]1CCCN1C[C@H]1O[C@@H](n2cnc3c(N)ncnc32)[C@H](O)[C@@H]1O
IC50 [1]: 340 nM

Second part, led by results:

inhibition [2]: < 25%
inhibition [3]: < 25%
inhibition [4]: Active
inhibition [5]: < 25%
inhibition [6]: < 25%
IC50 [1]: 48 nM
inhibition [7]: < 25%
inhibition [8]: < 25%
inhibition [9]: > 90%
inhibition [10]: < 25%
Kd [11]: 7.6 nM
inhibition [13]: Active
inhibition [14]: < 25%
IC50 [15]: 200 nM
inhibition [16]: < 25%
inhibition [17]: < 25%
inhibition [18]: < 25%
inhibition [19]: < 25%
inhibition [20]: < 25%
inhibition [21]: < 25%
inhibition [22]: < 25%
inhibition [23]: < 25%
inhibition [24]: < 25%
inhibition [25]: < 25%
inhibition [26]: < 25%
inhibition [27]: < 25%
Compound: CN1CCC2(CCCN2C[C@H]2O[C@@H](n3ccc4c(N)ncnc43)[C@H](O)[C@@H]2O)CC1
inhibition [12]: < 25%

IC50 [1]: 2700 nM
Compound: Nc1ncnc2c1ncn2[C@@H]1O[C@H](CN2CCCC23CCNC3)[C@@H](O)[C@H]1O (stereo in doubt; 3b)

IC50 [1]: 52 nM
IC50 [15]: 2300 nM
Compound: Nc1ncnc2c1ncn2[C@@H]1O[C@H](CN2CCCC23CCNCC3)[C@@H](O)[C@H]1O
Activity [28]: Non-Toxic

IC50 [1]: 740 nM
Compound: Nc1ncnc2c1ncn2[C@@H]1O[C@H](CN2CCCC23CNC3)[C@@H](O)[C@H]1O

IC50 [1]: 370 nM
Compound: Nc1ncnc2c1ncn2[C@@H]1O[C@H](CN2CCC23CCNCC3)[C@@H](O)[C@H]1O

inhibition [4]: Active
IC50 [1]: 9.5 nM
inhibition [13]: Active
IC50 [15]: 58 nM
Compound: Nc1ncnc2c1ccn2[C@@H]1O[C@H](CN2CCCC23CCNCC3)[C@@H](O)[C@H]1O

IC50 [1]: > 10000 nM
Compound: Nc1ncnc2c1ncn2[C@@H]1O[C@H](CN2CCCC23CCCCC3)[C@@H](O)[C@H]1O

IC50 [1]: 3300 nM
Compound: Nc1ncnc2c1ncn2[C@@H]1O[C@H](CN2CCCC23CCNC3)[C@@H](O)[C@H]1O (stereo in doubt; 3a)
